What was measured:
Hck = conditions: ref [12]; cited from earlier work
Fyn(R96I)-SH3-GST = assay: GST pull-down, SDS-PAGE and Coomassie blue staining; format: binding; conditions: in vitro
Summary of the method: (§1)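 Partner protein: human Alix fragment ALIX_V+PRR (residues 362–760, V domain plus SH3-binding proline-rich region), expressed with an N-terminal His6-Smt3 tag in E. coli BL21(DE3). Baits were GST-fused SH3 domains (Hck; Fyn wild-type; Fyn RT-loop mutant with Arg96 replaced by Ile). In vitro GST pull-down; bound protein resolved by SDS-PAGE and visualised by Coomassie blue staining.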

[1] = tested on: Hck-SH3, Fyn(WT)-SH3, and Fyn(R96I)-SH3; assay: NMR 1H-15N HSQC, comparison across SH3 domains; format: binding; conditions: 1 equivalent of ALIXV+PRR
Hck-SH3-GST = assay: GST pull-down, SDS-PAGE and Coomassie blue staining; format: binding, human; conditions: in vitro
Summary of the method: as §1

[2] = SAXS; apo; compared with 190 ± 10 Å; ref [12]; cited from earlier work

| GST pull-down binding (Fyn(R96I)-SH3-GST) | GST pull-down binding (Hck-SH3-GST) | Molecule | binding to and activation of Hck (Hck) | involvement of nSrc loop, Hck-SH3 versus Fyn(R96I)-SH3 [1] | maximum diameter (Dm) compared with Fyn(R96I)-SH3-bound ALIXV+PRR [2] |
| --- | --- | --- | --- | --- | --- |
|  |  | Alix: ALG-2 (apoptosis-linked gene 2)-interacting protein X, an adapter protein (protein, UniProt Q8WUM4 2-868, looked up) Programmed cell death …: ATFISVQLKKTSEVDLAKPLVKFIQQTYPSGGEEQAQYCRAAEELSKLRRAAVGRPLDKHEGALETLLRYYDQICSIEPKFPFSENQICLTFTWKDAFDKGSLFGGSVKLALASLGYEKSCVLFNCAALASQIAAEQNLDNDEGLKIAAKHYQFASGAFLHIKETVLSALSREPTVDISPDTVGTLSLIMLAQAQEVFFLKATRDKMKDAIIAKLANQAADYFGDAFKQCQYKDTLPKEVFPVLAAKHCIMQANAEYHQSILAKQQKKFGEEIARLQHAAELIKTVASRYDEYVNVKDFSDKINRALAAAKKDNDFIYHDRVPDLKDLDPIGKATLVKSTPVNVPISQKFTDLFEKMVPVSVQQSLAAYNQRKADLVNRSIAQMREATTLANGVLASLNLPAAIEDVSGDTVPQSILTKSRSVIEQGGIQTVDQLIKELPELLQRNREILDESLRLLDEEEATDNDLRAKFKERWQRTPSNELYKPLRAEGTNFRTVLDKAVQADGQVKECYQSHRDTIVLLCKPEPELNAAIPSANPAKTMQGSEVVNVLKSLLSNLDEVKKEREGLENDLKSVNFDMTSKFLTALAQDGVINEEALSVTELDRVYGGLTTKVQESLKKQEGLLKNIQVSHQEFSKMKQSNNEANLREEVLKNLATAYDNFVELVANLKEGTKFYNELTEILVRFQNKCSDIVFARKTERDELLKDLQQSIAREPSAPSIPTPAYQSSPAGGHAPTPPTPAPRTMPPTKPQPPARPPPPVLPANRAPSATAPSPVGAGTAAPAPSQTPGSAPPPQAQGPPYPTYPGYPGYCQMPMPMGYNPYAYGQYNMPYPPVYHQSPGQAPYPGPQQPSYPFPQPPQQSYYPQQ | binds to and activates Hck |  |  |
| binding | binding | ALIXV+PRR: Human Alix recombinant construct (ALIXV+PRR) consisting of residues 362–760 (protein, left off: His6-Smt3, N-terminal, state not stated) SVQQSLAAYNQRKADLVNRSIAQMREATTLANGVLASLNLPAAIEDVSGDTVPQSILTKSRSVIEQGGIQTVDQLIKELPELLQRNREILDESLRLLDEEEATDNDLRAKFKERWQRTPSNELYKPLRAEGTNFRTVLDKAVQADGQVKECYQSHRDTIVLLCKPEPELNAAIPSANPAKTMQGSEVVNVLKSLLSNLDEVKKEREGLENDLKSVNFDMTSKFLTALAQDGVINEEALSVTELDRVYGGLTTKVQESLKKQEGLLKNIQVSHQEFSKMKQSNNEANLREEVLKNLATAYDNFVELVANLKEGTKFYNELTEILVRFQNKCSDIVFARKTERDELLKDLQQSIAREPSAPSIPTPAYQSSPAGGHAPTPPTPAPRTMPPTKPQPPARPPP |  | the nSrc loop seems to be more involved in the Hck-SH3–ALIXV+PRR interaction than in the Fyn(R96I)-SH3–ALIXV+PRR interaction | the same |
